Our source for the ED50 and Ratio values is ChEMBL document CHEMBL1135567, “Synthesis and structure-activity relationships of an orally available and long-acting analgesic peptide, N(alpha)-amidino-Tyr-D-Arg-Phe-MebetaAla-OH (ADAMB)” (J Med Chem, 2002).

Each structure is given as a SMILES string.

The subject of experiment [1] is Mus musculus. The experiment in a line: In vivo antinociceptive activity expressed as ED50 administered perorally for tail pressure test in mice. The conditions noted are these: po.
Experiment [2] has as its system Mus musculus. The experiment in a line: (§1) In vivo antinociceptive activity expressed as ED50 administered perorally for tail pressure test. The conditions noted are these: po.
For experiment [3], the system named is Mus musculus. Described as §1. The conditions noted are these: po. This is another data set of the same source.
A short description of experiment [4]: Ratio of ED50 value administered subcutaneously to that of perorally. Type of experiment: functional. Summed up:
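Mouse tail pressure test ED50 values obtained after sc and po dosing by Litchfield–Wilcoxon at peak activity. The sc ED50 divided by the po ED50 is expressed as a percentage.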

On to `CN1CC[C@]23c4c5ccc(O)c4O[C@H]2[C@@H](O)C=C[C@H]3[C@H]1C5` [MORPHINE], for which the ED50 was 3.3 mg/kg with Mus musculus [1], 15 mg/kg with Mus musculus [2] and 1.7 mg/kg in the experiment with Mus musculus [3]. Also, the Ratio in experiment [4] came out at 15.

What is called ED50 is the dose at which the effect has come halfway, by size or by number of responders. Read a low ED50 as greater potency.
